# Only some compounds are listed: those with a hit (about 3.3% of all), similar ones and a draw of the others.
# ABCB6 inh MLPCN: human ABCB6 transporter inhibition; Q9NP58; fluorescence ratio to DMSO, % at 10 µM; K562-ABCB6 porphyrin accumulation, flow cytometry, 1 h; hits give low values; AID 602162; actives 0.19% (n = 360,000);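 active = fluorescence ratio to DMSO below 75%, the collection mean minus 3 SD; inconclusive = too few cells collected in the well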;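 also: signal is porphyrin accumulated inside mitochondria; 100% equals median channel fluorescence of DMSO control wells; lower ratio means ABCB6 inhibition with less porphyrin fluorescence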
# Granule exo inh: blocks lytic granule exocytosis. actives 0.66% (n = 360,000). inhibition, % at 10 µM. TALL-104 LAMP-1 surface exposure, flow cytometry; cells stimulated with thapsigargin and PMA;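 active = inhibition above about 55%, limit read from the data; inconclusive = no clear call, values can overlap the other calls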
# Arr AP2 block: blocks beta-arrestin peptide binding to AP2 adaptin | inhibition, % at 10 µM | FITC-arrestin peptide / GST-AP2 beads, flow cytometry; AP2 beta2 appendage carries R879A mutation | actives 0.31% (n = 340,000);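 active = inhibition above a set limit, near 3 SD of compounds lacking own fluorescence, cut at about 54% in these data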;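 also: plate controls were DMSO wells for no effect and 5 µM unlabelled arrestin peptide for full effect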
#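 System: GST-AP2 R879A glutathione beads; medium: PBS, Tween 20 0.05%, BSA 0.1%; reagent: fluorescein-tagged arrestin peptide at 50 nM final; schedule: pre-incubation 12 min, peptide binding 1 h, room temperature; detection: flow cytometry, FL1 (488/535 nm); read-out: inhibition as reduced fluorescein signal on beads, percent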
# ATG4B inh: ATG4B (human) cysteine protease inhibition; Q9Y4P1; inhibition, % at 8.33 µM; actives 0.51% (n = 340,000); AID 504462; ATG4B cleavage of LC3-PLA2, NBD-HPC fluorescence, 1 h; in the data active = inhibition above about 40%
# Myeloid diff MLP: promotes myeloid progenitor differentiation; actives 1% (n = 360,000); ER-HoxA9 myeloid progenitors, lysozyme-GFP differentiation, flow cytometry; calls only at 10 µM;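 active = normalized GFP-positive differentiation at or above the plate's own cutoff, the solvent-only control mean plus 3 SD; inconclusive = no clear call, values can overlap the other calls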;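 also: cells exposed to compound for four days before flow analysis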
# CendR NRP1 mod: NRP-1/CendR interaction modulation | FAM-RPARPAR peptide binding to NRP-1, fluorescence polarization | actives 0.85% (n = 360,000) | O14786 | inhibition, % at 25 µM | AID 602438;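 active = inhibition or corrected inhibition above about 18%, plus a signal ratio from 0.5 to 1.5, limit read from the data, passing the limit was not always enough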
# ATG4B conf: confirmation of human ATG4B inhibitors; actives 92% (n = 320); ATG4B protease fluorescent substrate cleavage assay; inhibition, % at 8.33 µM; AID 504757; shares compounds with ATG4B inh; in the data active = inhibition above about 39%
# PLA2 ctr: inhibits human PLA2, flagging false ATG4B inhibitors; shares compounds with ATG4B inh; purified PLA2, NBD-C6-HPC fluorescence, 45 min; inhibition, % at 8.33 µM; actives 66% (n = 1,600); AID 588402; in the data active = inhibition above about 50%
# Arr-AP2 CP1: inhibitors of human beta-arrestin and AP2 interaction; AID 504908; GST-AP2 beads, FITC arrestin peptide binding, flow cytometry; GST-fused beta2-adaptin appendage, R879A mutant; shares compounds with Arr AP2 block; actives 2% (n = 1,300); inhibition, % at 10 µM;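 active = inhibition above a set limit, roughly 3 SD of non-fluorescent compound noise, cut at about 38% in these data; inactive = inhibition at or below that limit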;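 also: loss of bead fluorescence from 50 nM FITC arrestin peptide bound to appendage; 0% = negative control wells and 100% = excess unlabelled arrestin peptide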
# Target sequence (P63010 whole entry, looked up, the tested form may be a part, one chain of several): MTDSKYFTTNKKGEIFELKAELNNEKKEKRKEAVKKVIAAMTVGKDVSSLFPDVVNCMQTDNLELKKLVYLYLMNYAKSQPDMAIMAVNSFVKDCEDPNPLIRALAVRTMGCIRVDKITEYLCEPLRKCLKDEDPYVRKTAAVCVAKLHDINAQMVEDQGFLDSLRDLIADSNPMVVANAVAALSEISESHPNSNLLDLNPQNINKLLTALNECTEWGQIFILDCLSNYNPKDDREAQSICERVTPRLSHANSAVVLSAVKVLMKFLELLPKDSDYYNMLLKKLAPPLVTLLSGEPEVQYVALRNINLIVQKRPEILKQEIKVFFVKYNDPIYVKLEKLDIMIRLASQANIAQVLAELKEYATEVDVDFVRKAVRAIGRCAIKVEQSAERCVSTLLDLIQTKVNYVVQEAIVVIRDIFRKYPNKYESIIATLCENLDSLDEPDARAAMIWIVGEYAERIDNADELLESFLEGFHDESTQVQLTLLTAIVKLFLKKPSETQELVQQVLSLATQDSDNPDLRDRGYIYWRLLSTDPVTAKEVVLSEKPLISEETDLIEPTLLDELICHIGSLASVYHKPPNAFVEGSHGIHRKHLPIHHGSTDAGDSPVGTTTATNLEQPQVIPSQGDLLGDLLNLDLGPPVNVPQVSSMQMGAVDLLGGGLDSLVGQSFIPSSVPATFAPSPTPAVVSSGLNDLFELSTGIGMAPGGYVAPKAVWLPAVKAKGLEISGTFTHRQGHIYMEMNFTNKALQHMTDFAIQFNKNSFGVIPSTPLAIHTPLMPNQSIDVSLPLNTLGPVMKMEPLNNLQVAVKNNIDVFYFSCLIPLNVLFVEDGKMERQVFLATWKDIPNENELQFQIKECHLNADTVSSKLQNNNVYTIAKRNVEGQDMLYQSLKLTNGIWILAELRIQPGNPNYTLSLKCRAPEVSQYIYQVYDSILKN
# GST GSH counter: disrupts GST binding to glutathione beads, arrestin-AP2 artifact; inhibition, % at 10 µM; GST-fluorescein binding to GSH beads, fluorescence, counter-screen; actives 2% (n = 1,300); AID 588338; shares compounds with Arr AP2 block;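 active = inhibition above 50%, about 3 SD of the inhibition seen with non-fluorescent compounds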;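 also: fluorescein maleimide labelled GST captured on 4 micron glutathione beads; higher means more loss of bead fluorescence from quenching or blocked binding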
# ABCB6 inh CP1: inhibitors of human ABC transporter ABCB6. shares compounds with ABCB6 inh MLPCN. K562-ABCB6 porphyrin accumulation, flow cytometry, 1 h; hits give low values. ratio response (% of DMSO), % at 10 µM. 700 tested, under 10 active;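 active = repeat-averaged ratio response below 75% of DMSO, the collection mean minus 3 SD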;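 also: median porphyrin fluorescence at 575 nm with 488 nm excitation from mitochondria; lower ratio means less porphyrin signal so ABCB6 inhibition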
# Starred values were filed as active, the others as inactive; i = inactive; ? = inconclusive; . = no result shown; ! = not confirmed by another sample.
SMILES,ABCB6 inh MLPCN,Granule exo inh,Arr AP2 block,ATG4B inh,Myeloid diff MLP,CendR NRP1 mod,PLA2 ctr,others
O=Cc1cn(Cc2c(F)cccc2Cl)nc1-c1ccccc1,96,0,-4,23,i,-1,.,
CSCCC(c1nnnn1Cc1ccccc1)N1CCC2(CC1)C(=O)NCN2c1ccccc1 (stereo not drawn),96,3,.,.,i,-2,.,
Oc1c(Br)c(Br)c(Br)c(Br)c1Br,96,-1,17,60*,i,-51,62*,
CCOC(=O)C1(CCOc2ccccc2)CCN(Cc2ccccc2OC)CC1,99,34,9,-7,i,0,.,
CN1CCN(c2ccc(N)cc2Cl)CC1,102,-1,59*,-2,i,-33,.,Arr-AP2 CP1=17;GST GSH counter=52*
c1ccc2c(c1)Sc1ccccc1N2CC1CN2CCC1CC2 (stereo not drawn),97,-1,9,0,i,-3,.,
CCOC(=O)c1c(/N=C/c2c(O)n(-c3ccccc3F)c(=S)[nH]c2=O)sc2c1CCCC2,100,2,84*,5,i,-84,.,Arr-AP2 CP1=14;GST GSH counter=24
CC12CC1(C)C(=O)N(c1cc(Cl)cc(Cl)c1)C2=O (stereo not drawn),95,2,0,8,i,4,.,
CN(C)CCN(CC1CCCN(Cc2ccccc2F)C1)C(=O)Cc1ccccc1F (stereo not drawn),101,34,20,3,i,4,.,
COc1cc(C(=O)OC2C[C@H]3CC[C@@H](C2)N3)ccc1O (stereo partly drawn),114,1,4,1,i,5,.,
CCc1ccc(-c2nn(Cc3ccccc3)cc2C=O)cc1,107,0,-3,68*,i,-3,83*,
COC(=O)C1=C(c2ccc(F)cc2OCc2ccccc2)C[C@@H]2CC[C@H]1N2C(=O)NCc1ccccc1Br,101,-3,6,64*,i,-8,79*,
O=c1c2ccccc2nc(-c2ccccc2)n1-c1cccc(O)c1,104,-1,-6,3,i,-8,.,
OCc1cnc[nH]1,96,-4,7,-1,i,10,.,
CCc1ccc(N2C(=O)NC(=O)/C(=C\c3cc(C)n(-c4cc(C(=O)O)cc(C(=O)O)c4)c3C)C2=O)cc1,115,10,6,2,i,-64,.,
O=C1C(=O)c2ccccc2-c2ccccc21,105,85*,1,85*,?,6,-5,ATG4B conf=27
O=C(NCCO)c1nsnc1NCCCl,100,-2,58*,9,i,2,.,Arr-AP2 CP1=4;GST GSH counter=-6
C/C(=N\N1CCCCC1c1cccnc1)c1c(O)n(C2CCCCC2)c(=S)[nH]c1=O (stereo not drawn),128,-6,-12,43*,i,-102,37,
O=C(c1ccc(Cl)cc1)C12CN3CN(CN(C3)C1)C2,102,-1,105*,-19,i,-4,.,Arr-AP2 CP1=-3;GST GSH counter=-2
Cc1nc2c(=O)n(C)c(=O)nc-2n(C)n1,109,10,-2,82*,?,18,-9,ATG4B conf=25
CCOc1cc2c(cc1OCC)-n1cccc1C(c1ccccc1OC)NC2 (stereo not drawn),73*,-7,-25,-13,i,2,.,ABCB6 inh CP1=98
COc1ccc(-n2c(/C=C/c3ccc(O)c(O)c3)nc3ccccc3c2=O)cc1,114,8,6,49*,i,-92,52*,
O=C1C(=O)c2cccc3cccc1c23,100,2,3,5,i,7,.,
CCCSc1nc(O)c(CC)c(=O)n1C(C)CC (stereo not drawn),103,-1,0,0,i,14,.,
O=[N+]([O-])c1ccc(Nc2ccccc2)cc1,97,-1,21,3,i,4,.,
SMILES,ABCB6 inh MLPCN,Granule exo inh,Arr AP2 block,ATG4B inh,Myeloid diff MLP,CendR NRP1 mod,PLA2 ctr,others
O=c1c2ccccc2nc(/C=C/c2ccccc2F)n1-c1ccccc1O,95,9,9,62*,i,-4,70*,
CN1C(=O)N(C)C(=O)C2(Cc3cc(NC(=O)c4ccccc4Cl)ccc3N3CCCC32)C1=O (stereo not drawn),101,5,56*,-6,i,-27,.,Arr-AP2 CP1=5;GST GSH counter=-2
O=c1c2ccccc2[se]n1-c1ccccc1,95,82*,92*,8,i,-11,.,Arr-AP2 CP1=125*!;GST GSH counter=46
CCC1(c2ccc(N)cc2)CCC(=O)NC1=O (stereo not drawn),99,-8,11,0,i,-15,.,
O=c1c2ccccc2nc(/C=C\c2ccccc2[N+](=O)[O-])n1-c1ccccc1O,96,2,-190,25,i,9,.,
C[N+]12CCC(CC1)C(=C(c1ccccc1)c1ccccc1)C2,100,-3,66*,2,i,-2,.,Arr-AP2 CP1=-15;GST GSH counter=-8
CNC(=O)Oc1ccc(N(C)C)cc1C(C)C,96,4,-10,-7,i,9,.,
Clc1ccc(C(c2ccc(Cl)cc2)n2cc[n+](CC(OCc3ccc(Cl)cc3Cl)c3ccc(Cl)cc3Cl)c2)cc1 (stereo not drawn),96,-8,4,45*,i,5,90*,
COC[C@H]1OC(=O)c2coc3c2[C@@]1(C)C1=C(C3=O)[C@@H]2CCC(=O)[C@@]2(C)C[C@H]1OC(C)=O,105,-2,-3,8,.,-27,.,

# From PubChem
